Compound activity deposited in PubChem by Sanford-Burnham Center for Chemical Genomics.
Most compounds without a hit are left out; they make up all but 1.7% or so of the library.
DNMT1 block = DNMT1 (human) enzyme inhibition; P26358; DNMT1 molecular beacon, Hinp1I cleavage, fluorescence; inhibition (reported as % activation of signal), % at 10 µM; 360,000 tested, 0.83% active; AID 588458; in the data active = inhibition above about 50%
SUMO1 PPI mod = SUMO1-SIM interaction modulation. P63165. SUMO1 binding to a labelled peptide, TR-FRET, 1 h. inhibition, % at 20 µM. 360,000 tested, 0.33% active. AID 602429; in the data active = inhibition above about 37%
Target sequence (P63165 whole entry, looked up): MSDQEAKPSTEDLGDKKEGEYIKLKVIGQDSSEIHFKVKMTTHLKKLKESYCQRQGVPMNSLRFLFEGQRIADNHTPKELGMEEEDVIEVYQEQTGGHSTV
STEP block = STEP (human) phosphatase inhibition | P54829 | recombinant STEP, OMFP fluorogenic substrate, fluorescence | inhibition, % at 20 µM | 360,000 tested, 0.25% active | AID 588621;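 active = inhibition at 20 µM, scaled per plate between control wells, above about 37%, limit read from the data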;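 note: 0% = DMSO with enzyme and substrate and 100% = substrate only without enzyme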
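System: STEP phosphatase, cell-free reaction; Buffer or medium: Bis-Tris pH 6.0 buffer with DTT, detergent; Incubation: 20 min at room temperature, dark; Measured by: fluorescence, 480/540 nm.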
Scp1 inh = inhibitors of human Scp-1 phosphatase; inhibition, % at 20 µM; Q9GZU7; 340,000 tested, 0.88% active; Recombinant Scp1, phosphopeptide, malachite green phosphate absorbance;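 active = inhibition above about 50% at 20 µM, limit read from the data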;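 note: plate controls were DMSO wells with enzyme for no effect and wells lacking enzyme for full effect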
Target sequence (Q9GZU7 76-261 limits assumed): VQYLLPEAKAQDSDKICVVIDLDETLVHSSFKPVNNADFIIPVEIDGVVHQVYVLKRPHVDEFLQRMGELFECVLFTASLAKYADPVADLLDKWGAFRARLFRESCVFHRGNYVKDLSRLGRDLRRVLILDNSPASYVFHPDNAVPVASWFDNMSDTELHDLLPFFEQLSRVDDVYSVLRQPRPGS
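Material – SCP-1 phosphatase catalytic domain, residues 76-261 · Buffer or medium – Acidic Tris acetate buffer with magnesium and detergent · Also added – Phospho 17-mer peptide substrate · Compound – single 20 µM dose, 1% DMSO · Times – 45 min room-temperature reaction, 5 min colour, 30 min stabiliser · Technique – Phosphate-binding colour reagent, absorbance read at 630 nm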
LMPTP block = blocks human LMPTP phosphatase; 360,000 tested, 0.22% active; recombinant LMPTP-A, OMFP fluorogenic substrate, fluorescence intensity; AID 651560; inhibition, % at 20 µM; P24666;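 active = compounds that cut the enzyme signal by at least half of the control window in the single-dose screen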;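 note: plate controls were DMSO wells with enzyme plus substrate for no effect and substrate without enzyme for full effect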
Target sequence (P24666 whole entry, looked up): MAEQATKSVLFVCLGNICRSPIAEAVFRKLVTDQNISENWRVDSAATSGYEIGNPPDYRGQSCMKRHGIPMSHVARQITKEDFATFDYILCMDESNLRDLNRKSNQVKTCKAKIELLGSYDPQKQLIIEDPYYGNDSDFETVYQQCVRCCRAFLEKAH
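Assay system: LMPTP-A phosphatase enzyme | Input: 0.625 nM enzyme | Also added: Fluorogenic phosphatase substrate OMFP at 400 µM final | Compound dosing: One test concentration per compound, 20 µM, with 3% DMSO overall | Schedule: 50 min enzyme reaction at room temperature, protected from light | Signal: Fluorescence intensity | Benchmarks: no-enzyme and uninhibited controls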
Beacon interf DR = beacon fluorescence artifact, dose response counter-screen. shares compounds with DNMT1 block. molecular beacon fluorescence, spectral interference counter-screen. IC50, µM. 200 tested, under 10 active. AID 602382; call rule not given here
DNMT1 inh conf = DNMT1 inhibition confirmation, single concentration; shares compounds with DNMT1 block; DNMT1 molecular beacon HinP1I cleavage, fluorescence; inhibition, % at 10 µM; 2,300 tested, 8% active; AID 602385;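 active = average inhibition of at least 30% in the single-concentration confirmation test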
Beacon interf = counter-screen for DNMT1 inhibitors: spectral interference; activation (fluorescence interference), % at 10 µM; DNMT1 molecular beacon spectral interference counterscreen, fluorescence 485/520; shares compounds with DNMT1 block; 2,300 tested, 1% active; AID 602387;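 active = activation of at least 30% at 10 µM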;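 note: DNMT1 catalytic domain with a HinP1I cleavage step and a FAM/dabcyl DNA beacon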
The depositor's hits bear a star; · = not tested or not shown.

SMILES | DNMT1 block | SUMO1 PPI mod | STEP block | Scp1 inh | LMPTP block | DNMT1 inh conf | Beacon interf | others
COc1ccc(CCN2C(=O)CSC2=Nc2ccc(C)cc2C)cc1OC | 1.8 | 4.2 | -0.8 | -16.7 | -0.2 | · | ·
Cc1cc(NC(=O)c2cc(C3CC3)on2)no1 | 55.9* | 3.6 | -0.5 | -1.2 | -0.4 | 0.8 | -0.6
CC1CCN(C(=O)c2cc(-c3ccco3)on2)CC1 | -1.3 | -0.4 | -2.4 | -4.9 | -0.7 | · | ·
CCOCCCNc1ccc(N2C(=O)CCCC2=O)cc1[N+](=O)[O-] | 0.6 | -39.2 | -1.5 | 4.5 | -2.9 | · | ·
COc1ccccc1CCNC(=O)c1cc(-c2ccncc2)nc2ccc(Br)cc12 | 50.2* | -9.8 | 8.7 | 12.1 | 13.5 | 1.2 | -1.0
C=CCn1c(=O)c(C(=O)NC(C)c2ccccc2)c(O)c2ccccc21 (stereo unspecified) | 83.7* | 3.5 | -0.8 | -11.4 | 1.0 | 3.2 | 3.5
S=c1[nH]nc(-c2ccco2)n1/N=C/C=C/c1ccco1 | 82.6* | 13.5 | 4.9 | 5.4 | 2.1 | 1.9 | 3.3
COc1cc(OC)cc(C(=O)OCC(=O)Nc2nnc(-c3ccccc3)o2)c1 | 0.2 | 2.8 | 4.2 | -11.1 | -0.1 | · | ·
O=C(COC(=O)c1cc(=O)[nH]c2ccccc12)NC1CCCCCCC1 | 2.1 | -10.2 | 6.7 | -5.2 | -0.2 | · | ·
CN(Cc1cccc(F)c1)C(=O)c1ccc(S(=O)(=O)N2CCCCCC2)cc1 | -0.6 | -5.5 | -1.7 | -1.0 | 3.8 | · | ·
O=C(O)c1cccc2c1C(=O)c1cc([N+](=O)[O-])cc([N+](=O)[O-])c1-2 | 10.8 | 0.3 | -2.2 | · | 0.6 | · | ·
Cc1ccccc1OCCC(=O)OCC(=O)N1c2ccccc2NC(=O)C1(C)C | 10.4 | 6.3 | 1.4 | 20.1 | 1.3 | · | ·
O=C(NCc1ccccn1)C1CCN(S(=O)(=O)c2ccccc2)CC1 | 1.6 | -0.9 | -0.7 | -0.6 | -2.7 | · | ·
CNc1cccccc1=S | 84.5* | 11.7 | 5.7 | 9.7 | 58.1* | -0.5 | 4.5
CCOc1cccc2cc(-c3cn4cc(C)ccc4n3)c(=O)oc12 | 70.4* | -20.4 | -0.6 | -0.7 | 18.7 | 1.4 | -4.7
O=C1CC(NCC2CCCO2)C(=O)N1c1ccc(F)cc1 (stereo unspecified) | 80.6* | 5.0 | -1.3 | -3.9 | -0.8 | 3.5 | 2.9
COc1ccc(-n2nc(C(=O)NCC(=O)N3CCN(c4ccccc4F)CC3)c3ccccc3c2=O)cc1OC | -0.2 | -15.1 | 1.1 | -0.6 | -0.6 | · | ·
CCOC(=O)C1CCN(C(=O)Nc2c(-c3ccccc3)noc2C)CC1 | 2.2 | 4.7 | -1.1 | -8.9 | -2.5 | · | ·
Cc1ccc(OCC(=O)c2c(N)n(C)c(=O)n(C)c2=O)c([N+](=O)[O-])n1 | 81.8* | 12.2 | 4.2 | 66.2* | 2.2 | 22.9 | 3.2
O=C(Nc1ccccc1)Nc1nnc(/C=C/c2ccccc2Cl)s1 | 89.4* | 0.4 | 1.5 | -12.2 | 0.5 | 1.0 | 1.1
O=C(NCC1CCCO1)c1cc(-c2ccncc2)nc2ccccc12 (stereo unspecified) | 0.5 | -13.8 | 1.2 | 4.4 | 0.0 | · | ·
NS(=O)(=O)c1ccc(NC(=O)c2cccc(N3C(=O)c4ccccc4C3=O)c2)cc1 | 54.9* | 93.6* | 37.8 | 6.2 | 38.3 | 7.5 | 2.1
O=C(Cn1c2ccccc2c(=O)c2cc([N+](=O)[O-])ccc21)Nc1ccccc1Cl | 56.5* | -12.1 | 7.8 | 35.6 | 18.1 | 4.3 | -5.3
C[C@H](NC(=O)c1ccco1)C(=O)NCc1cccs1 | 3.9 | 1.1 | -3.0 | -2.7 | -1.7 | · | ·
